Screening data (PubChem BioAssay)
ABHD4 inh: inhibitors of mouse ABHD4 | AID 720543 | inhibition, % at 8.92 µM | Q8VD66 | 370,000 compounds, 0.54% hits | purified mABHD4, FP-Rh probe fluorescence polarization;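 active means inhibition exceeding the mean over every tested compound plus 3 SD, cut at about 30% in these data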;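 further: 0% = plate median of compound wells and 100% = S159A mutant with DMSO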
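assay system = mABHD4 protein | compound dosing = single nominal dose of 8.92 µM, 0.89% DMSO final | read-out basis = percent inhibition of probe binding, normalized to plate controls | schedule = Enzyme–compound pre-incubation 45 min, then probe 60 min, both 25 °C | detection = fluorescence polarization, excitation 525 nm, emission 598 nm, BODIPY TMR filters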
PRMT1 inh: blocks human protein arginine methyltransferase 1; Q99873; recombinant PRMT1, activity-based probe fluorescence polarization; inhibition, % at 2.79 µM; 370,000 compounds, 1.3% hits;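 active means inhibition above about 21% made by adding two undisclosed values, limit read from the data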
HTRA1 inh: blocks human HTRA1 serine peptidase | Q92743 | recombinant HTRA1, FP-rhodamine activity-based probe, fluorescence polarization | inhibition, % at 5.96 µM | 340,000 compounds, 0.5% hits; in the data active means inhibition above about 36%;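 further: 0% = enzyme with DMSO and 100% = wells lacking enzyme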
Target sequence (Q92743 whole entry, looked up): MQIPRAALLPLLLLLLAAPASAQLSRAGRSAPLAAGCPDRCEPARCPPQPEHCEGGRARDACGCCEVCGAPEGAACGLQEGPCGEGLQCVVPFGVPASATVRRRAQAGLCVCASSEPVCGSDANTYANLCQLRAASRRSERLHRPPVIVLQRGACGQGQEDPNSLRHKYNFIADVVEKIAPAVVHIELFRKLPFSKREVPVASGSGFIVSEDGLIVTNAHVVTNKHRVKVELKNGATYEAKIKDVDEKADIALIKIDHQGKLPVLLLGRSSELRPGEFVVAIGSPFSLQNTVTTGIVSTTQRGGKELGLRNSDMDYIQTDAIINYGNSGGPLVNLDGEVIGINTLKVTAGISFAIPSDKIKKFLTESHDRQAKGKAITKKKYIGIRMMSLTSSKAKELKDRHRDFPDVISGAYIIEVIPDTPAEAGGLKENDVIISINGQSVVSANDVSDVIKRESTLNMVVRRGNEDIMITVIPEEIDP
TCR CD3 inh: blocks the human TCR-CD3 interaction | TAMRA-labeled TCR probe fluorescence, biochemical | inhibition, % at 9.4 µM | 360,000 compounds, 0.37% hits | AID 651800;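 further: recombinant mutant TCR 2C K166C tagged with TAMRA read by polarization; 0% = receptor in buffer alone and 100% = receptor with positive control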
ATG4B inh: ATG4B (human) cysteine protease inhibition | Q9Y4P1 | 340,000 compounds, 0.51% hits | AID 504462 | ATG4B cleavage of LC3-PLA2, NBD-HPC fluorescence, 1 h | inhibition, % at 8.33 µM; in the data active means inhibition above about 40%
SIAE primary: human SIAE inhibition, primary screen; Q9HAT2; SIAE FP-Rh probe binding, fluorescence polarization; inhibition, % at 9.66 µM; 370,000 compounds, 0.69% hits; AID 1053197;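 active means inhibition above a cutoff: mean of compounds within the control limits plus 3 SD of those, cut at about 17% in these data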;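 further: 0% = plate median of compound wells and 100% = probe without SIAE protein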
HTRA1 conf: confirmation of human HTRA1 inhibitors | shares compounds with HTRA1 inh | recombinant HTRA1, FP-rhodamine activity-based probe, fluorescence polarization | inhibition, % at 5.96 µM | 1,600 compounds, 66% hits;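 active means mean inhibition over three repeats above a set limit taken from the earlier primary screen, cut at about 37% in these data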;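 further: 0% = HTRA1 with DMSO and 100% = wells lacking HTRA1; inhibitors block probe binding so polarization drops and inhibition rises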
BSA TAMRA ctr: interferes with TAMRA-BSA probe, flagging TCR-CD3 hits; TAMRA-labeled BSA probe fluorescence counterscreen; shares compounds with TCR CD3 inh; inhibition, % at 9.4 µM; 1,200 compounds, 10% hits; AID 652035; in the data active means inhibition above about 23%;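 further: 0% = buffer low control and 100% = reference high control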
TCR-CD3 inh conf: confirmation of human TCR-CD3 interaction inhibitors. 1,200 compounds, 48% hits. inhibition, % at 9.4 µM. AID 652036. TAMRA-labeled TCR probe fluorescence binding assay. shares compounds with TCR CD3 inh
PRMT1 inh conf: PRMT1 (human) inhibition, FP confirmation | recombinant His-PRMT1, activity-based probe fluorescence polarization | inhibition, % at 2.79 µM | 3,300 compounds, 42% hits | shares compounds with PRMT1 inh;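 active means mean inhibition across replicates above the hit cutoff derived for the earlier primary screen, cut at about 22% in these data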
ABHD4 confirm: ABHD4 (mouse) inhibition, FP confirmation; shares compounds with ABHD4 inh; purified mABHD4, FP-Rh probe fluorescence polarization; inhibition, % at 8.92 µM; 1,800 compounds, 55% hits;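 active means mean inhibition across replicates above the hit cutoff set in the primary screen, cut at about 30% in these data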;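 further: 0% = wild-type ABHD4 with DMSO and 100% = catalytically dead S159A mutant with DMSO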
SIAE inh conf: confirmation of human SIAE inhibitors. shares compounds with SIAE primary. SIAE FP-Rh activity-based probe, fluorescence polarization. inhibition, % at 9.66 µM. 2,300 compounds, 13% hits. AID 1117263;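 active means mean inhibition of the replicates above the hit cutoff set in the primary screen, cut at about 17% in these data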;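 further: 0% = SIAE with DMSO and probe and 100% = probe without SIAE; inhibitors lower polarization as more probe stays unbound to SIAE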
Active calls of the source: *; · = no result given. In the library only some 2.9% were active in any assay of this set; here they are far more common. Unless noted, no stated cut-off is given here; in the data, active means inhibition above about 19%; inactive means the rest.

SMILES	ABHD4 inh	PRMT1 inh	HTRA1 inh	TCR CD3 inh	ATG4B inh	SIAE primary	BSA TAMRA ctr	TCR-CD3 inh conf	others
S=C(NCCc1ccccc1)N1Cc2cc(-c3ccccc3)ccc2-n2nncc2C1	-49	-1	·	22*	·	-24	10	7
C=CCN1C[C@H](C)N(C(c2ccc(C(=O)N(CC)CC)cc2)c2cccc(OC)c2)CC1C (some centres not stated)	-6	-7	·	-4	·	3	·	·
CCCCCCn1c(=O)c(C(=O)Nc2ncccc2O)c(O)c2ccccc21	6	3	7	26*	1	3	-3	22*
O=C(N/N=C/c1c(O)n(Cc2ccco2)c(=O)[nH]c1=O)c1ccccc1O	31*	9	4	41*	4	2	-14	40*	ABHD4 confirm=32*
c1cc(OCCN2CC2)ccn1	-12	1	3	-6	-11	-6	·	·
O=C(NCCN1CCC2(CC1)C(=O)NCN2c1ccccc1)c1cccnc1Cl	3	1	·	-7	·	4	·	·
CC/C(=N\NC(=O)c1ccccc1)c1c(O)n(Cc2ccccc2)c(=O)[nH]c1=O	6	1	·	21*	-4	11	2	16
CN1CCC(c2c[nH]c3ccccc23)C1 (configuration not stated)	3	-2	4	23*	-1	-5	1	3
C[C@]12CCC3[C@@H](CCC4=CC(=O)CC[C@@]43CO)C1CCC2=O (some centres not stated)	1	8	9	-3	1	-2	·	·
O=C(O)C(Br)Br	0	-1	·	8	·	1	·	·
CNC(=O)Oc1cc2c(cc1C(C)(C)C)CCC2	1	0	3	6	2	2	·	·
O=[N+]([O-])c1ccc(N2CCCCCC2)c2nonc12	23	89*	15	79*	-3	-17	103*	87*	PRMT1 inh conf=95*
C[C@@H]1CNCCN1c1ccc(N2CC[C@@H](O)C2)c(C#N)c1	2	-5	·	0	·	7	·	·
O=C(c1ccccc1F)N1C[C@H]2C[C@@H](C1)c1cccc(=O)n1C2	1	-3	6	0	2	-2	·	·
NN=C1C(Cl)=C(Cl)C(Cl)=C1Cl	28	26*	26	23*	·	0	11	9	PRMT1 inh conf=7
Cn1cc(P(=S)(c2ccccc2)c2ccccc2)c2ccccc21	-16	-3	·	·	·	0	·	·
CN1CN(c2ccccc2)C2(CCN(CCCSc3ccccc3NC(=O)/C=C/c3ccccc3)CC2)C1=O	7	-3	-35	0	5	-7	·	·
N#CC12CC(=O)N1Cc1cnnn1-c1ccccc12 (configuration not stated)	0	-1	·	-2	·	-3	·	·
C[n+]1c(-c2ccccc2)c2cc(N)ccc2c2ccc(N)cc21	75*	66*	97*	116*	3	49*	160*	130*	HTRA1 conf=123*;ABHD4 confirm=111*
CN1CCc2cc3c(c4c2C1Cc1ccccc1-4)OCO3 (configuration not stated)	46*	51*	68*	7	-6	24*	·	·	HTRA1 conf=2;ABHD4 confirm=50*;SIAE inh conf=3
COC(=O)C1=C(c2cccc(C#N)c2)C[C@@H]2CC[C@H]1N2C(=O)NCC1CC1	0	0	6	-6	0	-3	·	·
Nc1ccc(CCN2CCCC2)cc1	4	4	-1	2	-6	3	·	·
O=C1C=C(N2CC2)c2ccccc2C1=O	67*	17	51*	17	·	17	·	·	HTRA1 conf=31;ABHD4 confirm=30*
O=C1NC(=O)C(=Cc2cc3c(cc2[N+](=O)[O-])OCO3)C(=O)N1	18	13	0	4	-4	2	·	·
C=CCn1c(O)c(C(C)=O)c(=O)[nH]c1=O (tested in a mixture with another compound)	2	3	-2	-6	-7	2	·	·
SMILES	ABHD4 inh	PRMT1 inh	HTRA1 inh	TCR CD3 inh	ATG4B inh	SIAE primary	BSA TAMRA ctr	TCR-CD3 inh conf	others
O=[N+]([O-])c1ccc(NCc2ccccc2)c2nonc12	53*	168*	·	66*	-113	37*	99*	81*	PRMT1 inh conf=159*;ABHD4 confirm=79*;SIAE inh conf=29*
Oc1cccc2nc3ccccc3nc12	18	-2	67*	0	-17	18*	·	·	HTRA1 conf=60*;SIAE inh conf=-10
C#C[C@]1(O)CC[C@H]2[C@@H]3CCC4=CC(=O)CC[C@]4(C)[C@H]3CC[C@@]21C	-3	-2	7	20*	-5	8	0	0
O=C(N/N=C/c1c(O)n(CCc2ccccc2)c(=O)[nH]c1=O)c1ccccc1	9	-2	·	37*	-9	-1	-6	6
COc1cccc2c1C(=O)c1c(O)c3c(c(O)c1C2=O)CC(O)(C(C)=NO)CC3OC1CC(N)C(O)C(C)O1 (configuration not stated)	59*	145*	56*	143*	-11	55*	167*	136*	HTRA1 conf=67*;PRMT1 inh conf=139*;ABHD4 confirm=59*;SIAE inh conf=44*
COc1ccc(Cc2cn(C)c(N)n2)cc1	2	3	·	·	·	3	·	·
Cn1c(O)c(C(=Nc2ccccc2)SCc2ccc(Cl)cc2)c(=O)n(C)c1=O	7	6	0	8	-5	0	·	·
CN1C(=O)NC(=O)/C(=C/c2ccc([N+](=O)[O-])o2)C1=O	-5	24*	·	20*	-6	4	-6	7
CCCCCCCCCCCCCCCC[N+](C)(C)C	32*	-1	54*	6	26	5	·	·	HTRA1 conf=78*;ABHD4 confirm=55*
CCOC(=O)[C@]12Cc3cc4ccccc4cc3[C@H]1N(Cc1ccccc1)C(=O)c1cc(OC)ccc12	-12	-6	·	-4	·	-5	·	·
O=c1[nH]c(=O)n(C2CCCCCC2)c(O)c1C=NCc1cccnc1	-2	2	-2	-5	-1	-2	·	·
Cc1cccc(N2C(=O)NC(=O)/C(=C/c3cc4c(cc3[N+](=O)[O-])OCO4)C2=O)c1	39*	28*	41*	3	-1	11	·	·	HTRA1 conf=3;PRMT1 inh conf=55*;ABHD4 confirm=13
Nc1ccc(CCN2CCN(c3cccc(C(F)(F)F)c3)CC2)cc1	-3	-8	-1	44*	-3	4	-4	0
